Tests used:
[1] = test system: A375 and SKMEL5 parental cells; test: MTS viability of parental BRAF-mutant melanoma cells under PLX4032; assay type: cell-based; conditions: concentrations in which PLX-R derivative lines grew
[2] = test system: mice; conditions: administered orally or intraperitoneally to mice; cited from earlier work
[3] = cited from earlier work
[4] = test system: normal primary cells or cell lines; conditions: at the concentrations employed herein; cited from earlier work
[5] = test system: cancer cells with activation of RAS or RAS signaling; test: "Ras-specific" cytotoxicity
[6] = test system: SBcl2 melanoma cells; test: Clonogenic colony assay; assay type: cell-based; conditions: SBcl2, 1 µM, 48 hr of drug exposure, then 8 days without inhibitor
How it was run: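 SBcl2 cells exposed to test compound at 1 µM for 0, 12, 24 or 48 hr. Equal numbers of viable cells from each condition then replated at low density and grown 8 days in inhibitor-free medium. Colony-forming ability compared across exposure times.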

[7] = test system: SBcl2 cells; test: DNA fragmentation; assay type: cell-based; conditions: 24 hr
How it was run: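 SBcl2 cells treated 24 hr with test compound (5 or 0.5 µM) alone, or at 0.5 µM together with pan-caspase inhibitor Z-VAD-FMK (100 µM). Sub-G1 (fragmented DNA) fraction measured by flow cytometry. Mean of duplicates with SD.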

[8] = test system: caspase 3/7 in SBcl2 cells; test: Caspase 3/7 activity assay; assay type: cell-based; conditions: SBcl2, 5 µM, 24 hr
[9] = biological target: PKCδ (Homo sapiens, UniProt Q05655); test: In vitro kinase assay, PKCδ; assay type: biochemical
[10] = test system: melanoma cell lines with NRAS mutations (SBcl2, FM6, SKMEL2, WM1366, WM1361A, WM852); test: MTS cell survival assay in NRAS-mutant melanoma lines; assay type: cell-based; conditions: 24, 48, 72 hr
How it was run: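 Cell lines carrying NRAS Q61 mutations (SBcl2, FM6, SKMEL2, WM1366, WM1361A, WM852) exposed to test compounds at 2 or 5 µM, or 0.2 or 0.5 µM (0.1 and 2 µM also in SBcl2). MTS read at 24, 48 and 72 hr. Controls: DMSO vehicle and 2 µM negative control compound. Mean of triplicates ± SD; p versus DMSO at 72 hr.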

[11] = test system: MKK4-JNK-H2AX pathway in SBcl2 cells; test: Immunoblot analysis of JNK pathway signaling; assay type: cell-based; conditions: pre-treatment 50 µM, data not shown

PKCδ, sequence (Q05655 whole entry): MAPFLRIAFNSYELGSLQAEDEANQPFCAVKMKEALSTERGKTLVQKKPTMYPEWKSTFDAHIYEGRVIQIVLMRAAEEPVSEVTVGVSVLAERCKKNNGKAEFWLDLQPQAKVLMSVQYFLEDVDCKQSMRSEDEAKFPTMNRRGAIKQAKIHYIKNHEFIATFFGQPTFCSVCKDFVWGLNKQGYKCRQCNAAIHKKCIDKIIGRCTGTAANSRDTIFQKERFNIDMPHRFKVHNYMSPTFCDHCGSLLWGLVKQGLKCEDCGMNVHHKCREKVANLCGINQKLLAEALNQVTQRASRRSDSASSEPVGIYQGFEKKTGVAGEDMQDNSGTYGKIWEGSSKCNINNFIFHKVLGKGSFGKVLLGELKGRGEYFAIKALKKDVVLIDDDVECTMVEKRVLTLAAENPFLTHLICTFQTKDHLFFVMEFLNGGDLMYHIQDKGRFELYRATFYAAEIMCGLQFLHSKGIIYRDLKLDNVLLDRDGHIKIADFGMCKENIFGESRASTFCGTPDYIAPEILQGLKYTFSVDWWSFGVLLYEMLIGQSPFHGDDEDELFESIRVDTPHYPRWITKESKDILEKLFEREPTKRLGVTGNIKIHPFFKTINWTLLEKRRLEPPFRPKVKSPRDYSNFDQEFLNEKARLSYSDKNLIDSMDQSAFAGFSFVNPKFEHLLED

## CCCS(=O)(=O)Nc1ccc(F)c(C(=O)c2c[nH]c3ncc(-c4ccc(Cl)cc4)cc23)c1F [PLX4032, vemurafenib]
[1]
  Cytotoxicity to parental cells: cytotoxic

## CC(=O)c1c(O)c(C)c(O)c(Cc2c(O)c3c(c(C(=O)/C=C/c4ccccc4)c2O)OC(C)(C)C=C3)c1O [Rottlerin, rottlerin]
[2]
  Tolerability: well-tolerated
[3]
  Aqueous solubility: moderate
[4]
  Cytostatic or cytotoxic effect on normal cells: not cytostatic or cytotoxic
[5]
  "Ras-specific" Cytotoxicity: 3 to 5 µM
[6]
  Reduction in the number of colonies: approximately 40 fold
[7]; SBcl2, 5 µM
  Proportion of sub-G1 population (fragmented DNA): significantly higher
[8]
  Increase in caspase 3/7 activity vs vehicle (DMSO): 5 fold
[9]; PKCδ IC50, in vitro kinase assay
  IC50: 3 to 5 µM
[9]; PKCδ over PKCα
  PKCδ/PKCα Selectivity: 28-fold
[10]; 2 µM
  Cell proliferation (MTS): intermediate inhibitory effects
[10]; 5 µM
  Cell proliferation (MTS): consistently inhibited proliferation of all cell lines

## carbobenzoxy-valyl-alanyl-aspartyl-[Omethyl]-fluoromethylketone [Z-VAD-FMK]
[11]
  B106-induced caspase 3 cleavage (immunoblot): prevented
[7]; SBcl2 pretreated with 100 µM, B106 0.5 µM
  B106-induced DNA fragmentation: significantly abrogated

Reference: publication PMC4160068 (ACS chemical biology, 2014)
